# Most compounds without a hit are left out; they make up all but 4.7% or so of the library.
# MrgX1 allo act = allosterically activates human MrgX1 receptor signaling | B-score at 10 µM | AID 588675 | MrgX1-HEK293, Fluo-4 calcium flux, FDSS; active compounds read high | Q96LB2 | 310,000 tested, 0.63% active;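 active = plate-corrected calcium response at least 3 library SD above typical, normal starting fluorescence, not activating the receptor alone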;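 note: compound read alongside a low EC10 to EC30 dose of BAM8-22 agonist; peak minus trough fluorescence over baseline measured at the second addition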
# Cl transport mod = KCC2 (human) Cl- transport modulation; KCC2 cells, thallium flux FluoZin-2 fluorescence; Q9H2X9; 190,000 tested, 2.2% active; B-score of Tl+ flux slope (higher = more flux/activation; lower = inhibition) at 10 µM;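 active = thallium flux slope and its plate-corrected score both differing from the plate sample mean at a set confidence after two filtering rounds, in either direction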;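 note: slope of fluorescence scaled to starting intensity during 10 to 20 s after thallium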
# Target sequence (Q9H2X9 whole entry, looked up): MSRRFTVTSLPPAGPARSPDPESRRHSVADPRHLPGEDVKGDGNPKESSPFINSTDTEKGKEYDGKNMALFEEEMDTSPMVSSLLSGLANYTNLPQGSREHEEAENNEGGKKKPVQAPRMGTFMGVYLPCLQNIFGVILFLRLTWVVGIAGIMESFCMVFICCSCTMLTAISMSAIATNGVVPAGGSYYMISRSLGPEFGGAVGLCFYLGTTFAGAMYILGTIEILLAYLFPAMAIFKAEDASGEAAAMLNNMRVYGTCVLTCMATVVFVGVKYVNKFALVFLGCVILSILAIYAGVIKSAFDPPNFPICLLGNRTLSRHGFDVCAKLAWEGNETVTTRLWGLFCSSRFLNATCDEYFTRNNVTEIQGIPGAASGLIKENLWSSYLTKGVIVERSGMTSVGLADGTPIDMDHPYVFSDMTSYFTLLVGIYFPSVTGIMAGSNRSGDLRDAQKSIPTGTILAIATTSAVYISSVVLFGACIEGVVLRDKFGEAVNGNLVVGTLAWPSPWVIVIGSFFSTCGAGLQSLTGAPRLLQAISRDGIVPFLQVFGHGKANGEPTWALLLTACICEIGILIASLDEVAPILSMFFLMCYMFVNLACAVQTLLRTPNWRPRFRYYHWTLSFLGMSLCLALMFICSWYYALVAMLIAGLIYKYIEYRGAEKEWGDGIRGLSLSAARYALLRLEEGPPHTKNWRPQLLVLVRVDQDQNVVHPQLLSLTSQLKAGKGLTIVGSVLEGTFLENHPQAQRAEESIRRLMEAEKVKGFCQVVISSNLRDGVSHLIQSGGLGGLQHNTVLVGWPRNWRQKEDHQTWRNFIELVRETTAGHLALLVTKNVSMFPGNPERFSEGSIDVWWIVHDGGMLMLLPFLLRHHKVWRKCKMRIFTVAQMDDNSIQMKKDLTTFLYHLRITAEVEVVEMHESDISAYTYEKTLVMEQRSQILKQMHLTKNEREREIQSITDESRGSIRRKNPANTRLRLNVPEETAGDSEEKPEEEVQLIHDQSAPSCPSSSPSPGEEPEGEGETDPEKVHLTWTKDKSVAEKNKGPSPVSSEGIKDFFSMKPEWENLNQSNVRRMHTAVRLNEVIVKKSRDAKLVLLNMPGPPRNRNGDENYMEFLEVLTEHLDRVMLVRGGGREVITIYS
# MrgX1 antagonist = blocks BAM8-22 activation of human MrgX1 receptor; Q96LB2; AID 588676; B-score at 10 µM; 310,000 tested, 1.3% active; MRGX1-HEK293 calcium flux, Fluo-4, BAM8-22 antagonism; active compounds read low;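 active = calcium-response B-score plate-corrected more than 3 library SD below zero, starting fluorescence within 5 deviations, no agonist response on first addition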;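 note: peak minus trough fluorescence over baseline after final BAM8-22 challenge near maximal dose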
# MrgX1 ag = activates human MrgX1 receptor signaling. 310,000 tested, 0.44% active. B-score at 10 µM. MrgX1-HEK293 cells, Fluo-4 calcium fluorescence, agonist mode; active compounds read high;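 active = calcium response B-score plate-corrected fluorescence ratio at least 3 library SD, with starting fluorescence B-score inside 5 SD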
#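 Material – MrgX1-expressing HEK293 cells · Input – 15,000 cells seeded per well · Dosing – compound as first of three additions · Times – overnight seeding, then 1 h dark dye loading · Measured by – kinetic Fluo-4 NW fluorescence of intracellular calcium · Read-out – B-scored fluorescence response ratio · Benchmarks – positive and negative control wells on each plate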
# RGS4 block = inhibitors of human RGS4 | P49798 | HEK293 M3R/RGS4 inducible, Fluo-4 calcium flux; active compounds read high; triggered by carbachol at its EC20 | B-score at 10 µM | 310,000 tested, 0.45% active | AID 463165;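 active = B-score, a plate-corrected calcium signal, over three deviations above library mean, with baseline fluorescence within five deviations of library mean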;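 note: RGS4 expression induced by doxycycline in cells with stable M3 receptor; B-score is computed from the integrated fluorescence ratio over baseline after carbachol; higher B-score means a larger calcium signal and so more RGS4 inhibition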
# RGS4 pot = RGS4 potentiation or activation. 310,000 tested, 0.92% active. B-score at 10 µM. HEK293 M3R/inducible RGS4, carbachol calcium flux Fluo4; active compounds read low;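 active = B-score of the integrated calcium signal more than 4 SD below the library mean, with starting fluorescence not abnormally high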;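 note: negative B-score means reduced calcium response which marks RGS4 activation or potentiation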
#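 Material: Inducible-RGS4 HEK293 cells carrying M3 receptor; also added: carbachol at ECmax as muscarinic agonist stimulus; incubation: compound preincubation 20 min at room temperature before agonist; signal: Fluo4-AM (2 µM) calcium-flux fluorescence, kinetic read; measure: integrated calcium ratio converted to B score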
# KCC2 secondary = KCC2 (human) modulation, secondary assay. shares compounds with Cl transport mod. HEK293-KCC2, thallium flux, FluoZin2 fluorescence; active compounds read high. normalised thallium flux (F/F0 slope) at 10 µM. 3,700 tested, 15% active. AID 1713;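 active = thallium flux slope above the same plate's solvent-only control mean plus 3 SD; inconclusive = the two replicate wells disagree; inactive = no significant difference from solvent-only control wells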
# KCC2 bumet counter = thallium flux despite bumetanide block in KCC2 cells, secondary assay 3 | shares compounds with Cl transport mod | HEK293-KCC2 + bumetanide/ouabain, thallium flux FluoZin2; active compounds read high | normalized thallium flux at 10 µM | 3,700 tested, 49% active;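 active = thallium entry rate above the same plate's blocked-transporter control wells by more than 3 SD; inconclusive = the two repeat wells disagree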;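 note: raw slope of fluorescence over initial fluorescence between 10 and 20 s after thallium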
# KCC2 sec2 = confirmation of human KCC2 transport modulators; shares compounds with Cl transport mod; HEK293-KCC2, thallium flux FluoZin2 fluorescence; actives lie on both sides; F/F0 rise rate, 10–20 s post-thallium; normalized thallium flux at 10 µM; 3,700 tested, 23% active;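 active = thallium flux slope more than 3 SD above or below the plate's solvent-only control mean, mostly below; inconclusive = the two repeat wells disagreed; inactive = no significant shift from solvent-only controls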;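 note: raw slope with 0.1% DMSO as baseline and bumetanide as block control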
# HEK293 Tl flux = parental HEK flux effect, counter-screen | shares compounds with Cl transport mod | HEK293 parental cells, thallium flux FluoZin2, ouabain; baseline-ratio fluorescence slope, 10–20 s after thallium | thallium flux rate (normalised fluorescence) at 10 µM | 3,700 tested, 46% active;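 active = thallium flux rate significantly above the same plate's solvent-only control wells, beyond their mean plus 3 SD; inconclusive = the two replicate wells gave conflicting results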
# KCC2 retest ouab = confirmation of human KCC2 modulators with ouabain | shares compounds with Cl transport mod | HEK293-KCC2, thallium flux FluoZin2 fluorescence; bidirectional: low = inhibitor, high = activator | raw Tl+ flux slope (below DMSO = inhibition, above = activation) at 10 µM | 3,700 tested, 48% active | AID 1717;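 active = thallium flux slope beyond 3 SD from same-plate DMSO control mean in most replicates, usually higher, sometimes lower; inconclusive = repeat tests gave conflicting results; inactive = no significant difference from controls in most replicates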;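 note: slope of initial-normalized fluorescence between seconds 10 and 20 after thallium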
# HEK293 Tl flux2 = parental HEK flux effect, counter-screen 2; shares compounds with Cl transport mod; HEK293 parental, thallium flux FluoZin-2 fluorescence slope; thallium flux slope at 10 µM; 3,700 tested, 33% active;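 active = thallium flux slope above the same plate's solvent-control mean plus 3 SD in both duplicate wells; inconclusive = duplicate wells that disagreed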;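 note: run without ouabain in cells lacking the KCC2 cotransporter; slope of fluorescence scaled to its starting value between 10 and 20 s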
# * = called active by the depositor; i = inactive; ? = inconclusive; . = no result given.
SMILES,MrgX1 allo act,Cl transport mod,MrgX1 antagonist,MrgX1 ag,RGS4 block,RGS4 pot,KCC2 secondary,KCC2 bumet counter,KCC2 sec2,HEK293 Tl flux,KCC2 retest ouab,HEK293 Tl flux2
O=[N+]([O-])c1ccc(CSc2nnc(SCc3ccccc3)s2)cc1,i,-5.4*,i,i,i,-8.3*,0.0066,0.0048,0.024*,0.0069,0.014*,0.0093
O=C(Nc1cccc(C(F)(F)F)c1)C1CCN(S(=O)(=O)c2ccc(N3CCCC3=O)cc2)CC1,i,.,i,i,i,i,.,.,.,.,.,.
N#C/C(=C/c1ccc(N2CCCCCC2)o1)c1ccc(F)cc1,18*,.,i,i,i,i,0.015,?,0.028,?,0.013*,0.0094
O=C(NC(=S)NC1CCCc2ccccc21)c1ccco1 (configuration not stated),i,63*,i,i,i,i,0.03*,0.17*,0.046*,0.097*,0.11*,0.035*
CCN(CC)c1ccc(/C=N/NC(=O)c2cc(C)nc3ccccc23)cc1,i,-1.5,i,i,i,i,.,.,.,.,.,.
Cc1ccccc1CC(=O)Nc1ccc(S(=O)(=O)N2CCN(C)CC2)cc1,i,.,i,i,i,i,.,.,.,.,.,.
O=C(NC(=S)Nc1ccccc1)c1ccc(Br)o1,i,111*,i,i,i,i,0.046*,0.19*,0.062*,0.1*,0.13*,0.036*
Cc1ccc(C2CC(C(F)(F)F)n3nc(C(=O)NCC4CCCO4)cc3N2)cc1 (configuration not stated),.,-4.2*,.,.,i,i,0.0072,0.005,0.03,0.0079,0.019,0.011
O=C(NCCCN1CCOCC1)c1ccccc1N1C(=O)[C@@H]2Cc3c([nH]c4ccccc34)C(c3cccc(Cl)c3)N2C1=O (some centres not stated),i,.,i,i,i,i,.,.,.,.,.,.
O=C(O)/C(=C\c1cccc(F)c1)c1ccc(S(=O)(=O)N2CCCCC2)s1,i,-5.6*,i,i,i,i,0.0083,0.0064,0.032,0.0072,0.014*,0.011
CC(=O)c1cccc(N(C(=O)Cn2nnc3ccccc32)C(C(=O)NC2CCCCC2)c2cn(C)nc2C)c1 (configuration not stated),i,.,i,i,i,i,0.011,?,0.033,0.0075,0.021,?
COC(=O)c1ccc(Cn2c(O)c(N=NC(N)=S)c3ccccc32)o1,i,7.1*,i,i,i,i,?,0.03*,0.035,0.016*,0.027,?
N#Cc1ccccc1CSc1nc2ccc(NC(=O)c3ccccc3C(=O)O)cc2s1,i,-3.6*,i,i,i,i,0.0078,0.005,0.037,0.0037,0.017*,0.01
CS(=O)(=O)c1nsc2nc(=O)c(/C=C3\C=Nc4ccccc43)c(N)n12,i,-1.2,i,i,i,i,.,.,.,.,.,.
CCOC(=O)C1CCCN(S(=O)(=O)c2ccc3c(c2)CC(C)N3C(=O)C2CC2)C1 (configuration not stated),i,.,i,i,i,i,.,.,.,.,.,.

# Screening data: PubChem, several laboratories
